Experimental data gathered from unrelated publications.
Compare with care: the assays were run in different laboratories.
Target: Serine/threonine-protein kinase 17A (STK17A, Homo sapiens, UniProt Q9UEE5)
Sequence (Q9UEE5 1-414, as in one of the studies): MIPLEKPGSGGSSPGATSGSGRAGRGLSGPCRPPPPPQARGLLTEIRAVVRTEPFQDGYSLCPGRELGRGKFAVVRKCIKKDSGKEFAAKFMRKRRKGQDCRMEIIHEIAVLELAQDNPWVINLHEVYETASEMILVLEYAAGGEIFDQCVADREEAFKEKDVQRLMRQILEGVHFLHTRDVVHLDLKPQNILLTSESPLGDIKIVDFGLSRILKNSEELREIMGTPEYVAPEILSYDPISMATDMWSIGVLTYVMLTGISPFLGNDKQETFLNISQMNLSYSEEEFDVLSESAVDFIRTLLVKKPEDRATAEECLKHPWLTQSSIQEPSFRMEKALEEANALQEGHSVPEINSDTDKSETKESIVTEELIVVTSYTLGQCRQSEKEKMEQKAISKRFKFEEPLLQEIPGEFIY

C#Cc1cccc(Nc2ncnc3cc(OCCOC)c(OCCOC)cc23)c1  remaining signal (cell-free assay; 0.5 µM): 99.7%
Cc1nn(CC(F)(F)F)cc1Nc1nccc(NCc2ccc(S(N)(=O)=O)cc2)n1  remaining activity (enzyme activity; inhibitor; radiometric; 1 µM): 103%
Cc1ccc(Nc2nccc(N(C)c3ccc4c(C)n(C)nc4c3)n2)cc1S(N)(=O)=O  inhibition (cell-free assay; 0.3 µM): -6%
Cc1c(NC(=O)c2cc(C(N)=O)nc3cc(F)ccc23)c(C(F)(F)F)nn1Cc1ccc(C#N)cc1  remaining binding (cell-free assay; competition with immobilised ligand; 1 µM): 90%
Brc1cnc(Nc2cccc(CN3CCOCC3)c2)nc1NCCc1c[nH]cn1  remaining activity (enzyme activity; inhibitor; radiometric; 1 µM): 8%
Nc1ncnc2occ(-c3ccc(NC(=O)Nc4cc(C(F)(F)F)ccc4F)cc3)c12  remaining signal (cell-free assay; 20 µM): 55%
O=C(Nc1ccc(Oc2ccc(F)cc2)cc1)N1CCc2ncccc2[C@H]1c1ccc(F)cc1  remaining binding (cell-free assay; competition with immobilised ligand; 1 µM): 86%
CNC(=O)c1cc(Oc2ccc(NC(=O)Nc3ccc(Cl)c(C(F)(F)F)c3)cc2)ccn1  inhibition (cell-free assay; 10 µM): 31%
NS(=O)(=O)c1ccc(CNc2nc(Nc3cccc(NC(=O)N4CCCC4)c3)ncc2Br)cc1  remaining activity (enzyme activity; inhibitor; radiometric; 1 µM): 41%
CC(=O)c1c(NS(C)(=O)=O)c2cc(-c3ccc(Cl)cc3)c(-c3ccc(Cl)cc3Cl)nc2n(C)c1=O  remaining binding (cell-free assay; competition with immobilised ligand; 1 µM): 88%
Cc1ccc(NC(=O)c2ccc(CN3CCN(C)CC3)cc2)cc1Nc1nc(-c2cccnc2)cs1  remaining signal (cell-free assay; 0.5 µM): 104%
CCCS(=O)(=O)Nc1ccc(F)c(C(=O)c2c[nH]c3ncc(-c4ccc(Cl)cc4)cc23)c1F  inhibition (enzyme activity; inhibitor; 1 µM): < 10%
O=C1Nc2ccc(Cl)cc2C1=Cc1cc(Cl)c(O)c(Cl)c1  remaining signal (cell-free assay; 0.5 µM): 78.9%
CCCOc1ccc([C@H]2[C@H](C(=O)O)[C@@H](c3ccc4c(c3)OCO4)CN2CC(=O)Nc2c(CC)cccc2CC)cc1  remaining binding (cell-free assay; competition with immobilised ligand; 1 µM): 92%
NS(=O)(=O)c1ccc(CNc2ccnc(Nc3cccc(NC(=O)N4CCCC4)c3)n2)cc1  remaining activity (enzyme activity; inhibitor; radiometric; 1 µM): 82%
COc1cc2ncnc(Nc3ccc(F)c(Cl)c3)c2cc1OCCCN1CCOCC1  remaining signal (cell-free assay; 0.5 µM): 96%
Cc1nn(CC(F)(F)F)cc1Nc1ncc(C2CC2)c(NCCc2c[nH]cn2)n1  remaining activity (enzyme activity; inhibitor; radiometric; 1 µM): 107%
O=C1CCc2cc(Nc3cc(OC4CCOCC4)c([N+](=O)[O-])cc3Cl)ccc2N1  remaining binding (cell-free assay; competition with immobilised ligand; 1 µM): 95%
CN1CC(Oc2cnc(C#N)cc2-c2ccn3nc(NC(=O)C4CC4)cc3c2)C1  inhibition (enzyme activity; inhibitor; 1 µM): 10%
C[C@@H](c1cccc(C#N)c1)n1cc(Cl)cc(C(N)=O)c1=N  remaining binding (cell-free assay; competition with immobilised ligand; 1 µM): 89%
Cc1nn(CC(F)(F)F)cc1Nc1ncc(C2CC2)c(NCCCNC(=O)C2CCC2)n1  remaining activity (enzyme activity; inhibitor; radiometric; 1 µM): 25%
O=C(N[C@H]1CCCCC/C=C\C2C[C@@]2(C(=O)O)NC(=O)[C@@H]2C[C@@H](Oc3ccncc3)CN2C1=O)OC1CCCC1 (stereo partly shown)  remaining binding (binding; competition with immobilised ligand; 1 µM): 100%
O=C(NCCCNc1nc(Nc2cccc(NC(=O)N3CCCC3)c2)ncc1I)c1cccs1  remaining activity (enzyme activity; inhibitor; radiometric; 1 µM): 2%
COc1ccc2cc(OCC3(C(=O)O)CN(C(=O)c4ccc(F)cc4)C3)ccc2c1  remaining binding (cell-free assay; competition with immobilised ligand; 1 µM): 81%
CC(C)c1ccc(NC(=O)c2cccs2)c(-c2nc3ccccc3[nH]c2=O)c1  activity vs control (enzyme activity; inhibitor; 1 µM): 91%
